Measurements as given in PubChem BioAssay AID1885 (Broad Institute, 2009).
Among all 300,000 compounds or so, about 4,400 (1.5%) were called active. The entries come from a sample that favours actives as a whole. Unmarked numbers belong to inactive results.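 Rule for the calls: active = mean inhibition across valid replicates above about 55% (limit read from the data); inconclusive = mean below that limit but half or more replicates reach it; inactive = mean below it, under half of replicates reach it.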

experiment: inhibitors of intracellular T. cruzi growth, primary screen, luminescence, NIH3T3 host cells (AID 1885);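 note: signal also drops with host cell toxicity which is not excluded here; 0% = plate median of DMSO wells and 100% = zero luminescence signal; higher percent means less beta-gal luminescence so fewer parasites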; conditions: T. cruzi beta-gal in NIH3T3, luminescence, 90 h; stronger effect = higher value; concentration not given here
Procedure, shortened: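 Material: NIH/3T3 host cells with β-galactosidase reporter T. cruzi; Input: 5,000 host fibroblasts per well; Medium: DMEM, 2% fetal bovine serum; Compound: 50 nL DMSO compound solution per well; Schedule: 3 h host attachment, then at least 90 h co-culture; Detection: luminescent β-galactosidase signal after 60 min lysis.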

SMILES | inhibition
O=[N+]([O-])c1cc(S(=O)(=O)Nc2cccc(Cl)c2)ccc1N=Nc1c(O)[nH]c2ccccc12 | 61.7% (active)
O=c1oc(/C=C/c2ccccc2)nc2ccccc12 | -17.7%
COc1cccc(COC(=O)C2CCN(S(=O)(=O)c3cccs3)CC2)c1OC | 0.844%
COc1cc(-c2cc(C(=O)OCC(=O)Nc3ccc4c(c3)OCO4)c3ccccc3n2)cc(OC)c1OC | 5.72%
Cc1ccccc1N1CCN(CCCOc2ccc3c(C)cc(=O)oc3c2)CC1 | 60% (active)
COc1ccc(NC(=S)NCCN2CCC(C)CC2)cc1 | -11.2%
Cc1ccc2nc(NC(=O)C3CSC4(C)CCC(=O)N34)sc2c1 (configuration not stated) | -3.69%
Cc1ccc(CN(Cc2cccnc2)C(=S)Nc2cc(Cl)ccc2C)cc1 | 77.2% (active)
O=C(CCl)NNc1nc(-c2ccccc2)c2cc(Cl)ccc2n1 | 3.67%
O=C(Cn1cnc([N+](=O)[O-])n1)NCCc1ccccc1 | 76.4% (active)
CCOc1ccccc1C1CC(c2ccc(Cl)cc2)Nc2nc(N)nn21 (configuration not stated) | 17.4%
O=C(NCCN1CCOCC1)c1cc(-c2cccs2)nc2ccccc12 | -5.61%
COc1ccc(N2CCN(C(=O)COC(=O)c3cccc(S(=O)(=O)Nc4ccccc4OC)c3)CC2)cc1 | 8.41%
CCC(CC)c1nnc(NC(=O)C2=COCCO2)s1 | -5.48%
COc1cccc(NC(=S)NCc2ccccn2)c1 | 4.96%
COc1ccc(CCNC(=O)C(=O)NCC2CCCN2S(=O)(=O)c2cccs2)cc1OC (configuration not stated) | 17.5%
O=C(/C=C/Sc1ncn[nH]1)c1ccc(Cl)cc1 | 56.1% (active)
COc1cc(Br)c(-c2sc(Nc3ccccc3)n[n+]2-c2ccccc2)cc1OC | 0.144%
COc1ccccc1CCC(=O)NNC(=O)c1ccncc1 | 10.4%
Clc1ccc(Nc2nc(-c3cccs3)cs2)nc1 | 42.7%
CCCCCCCNC(=O)C1(CC2CC(c3cccc(Br)c3)=NO2)CCN(C(=O)c2cc(OCC)c(OCC)c(OCC)c2)CC1 (configuration not stated) | 28.4%

SMILES | inhibition
CCCCOc1ccc(CSC(=N)N)cc1[N+](=O)[O-] | 38.2%
CC(C)(C)SCCNC(=O)c1cccc([N+](=O)[O-])c1 | -5.13%
Cc1ccc(-c2nn(-c3ccccc3)cc2C(=O)NCCCN2CCCC2=O)cc1 | -2.8%
Cc1cc(C)c2[nH]c(=O)c(CN(Cc3ccccc3)C(=S)NCCCN(C)C)cc2c1 | 59.1% (active)
CCN(CC)CCCSc1nc2ccccc2s1 | 69.6% (active)
Cc1csc(NC(=O)C2=COCCO2)n1 | -7.78%
Cc1cc(C)c(C)c(S(=O)(=O)N2CCN(C(=O)c3ccc4c(=O)n5c(nc4c3)CCC5)CC2)c1C | -5.27%
COc1ccc(NC(=O)CN(C)C(=O)CC2CCCCC2)cc1 | -3.55%
O=C(NC1CCN(Cc2ccccc2)CC1)c1cc(Br)c(Br)[nH]1 | 70.3% (active)
Cn1c(=O)c(=O)n(C)c2cc(S(=O)(=O)NCCc3ccccc3)ccc21 | -8.33%
CCOc1ccc(N(C)Cc2cc(=O)oc3ccc(OC)cc23)cc1 | 79.2% (active)
Nn1c(SCc2ccccc2)nnc1C1CCCCC1 | 2.33%
CC1C(=O)Nc2ccccc2N1C(=O)c1ccc(F)cc1F (configuration not stated) | 0.146%
CCN(CC(=O)Nc1cc(Cl)ccc1C)C(=O)CSCc1ccc(C)cc1 | 7.73%
Cc1ccc(C(=O)NNC(=O)c2ccncc2)cc1S(=O)(=O)N1CCCCC1 | -3.57%
COc1ccccc1C(=O)COC(=O)CSCC(=O)Nc1cc(C)on1 | -6.4%
COc1ccc(C(=O)CN2C(=O)NC3(CCc4ccccc43)C2=O)c(OC)c1 (configuration not stated) | 1.63%
Cc1nc2ccccc2n1CC(=O)N/N=C/c1cccnc1 | -15.1%
COc1ccc(C)cc1S(=O)(=O)Nc1cc2c3c(c1)CCC(=O)N3CCC2 | -2.17%
Cc1cccc2cc(CN(Cc3cccs3)C(=S)NCc3ccco3)c(=O)[nH]c12 | 18.3%
COc1ccc(/C=C/C(=O)NC(=S)NN2CCCCC2c2cccnc2)cc1 (configuration not stated) | 42.1%

SMILES | inhibition
N/C(=N\OC(=O)COc1ccc([N+](=O)[O-])cc1)c1ccc(Br)cc1 | -1.86%
COC(=O)c1[nH]c2cccc(C)c2c1NC(=O)CN1CCCc2ccccc21 | 4.45%
CSc1nccc(NC(=O)c2ccc(C(C)(C)C)cc2)n1 | -6.33%
O=C(C1=C[C@H](c2coc3ccccc3c2=O)C[C@H](OCc2ccc(CO)cc2)O1)N1CCN(Cc2ccccc2)CC1 | 33.6%
O=C(Nc1nc2ccc([N+](=O)[O-])cc2s1)c1ccc(S(=O)(=O)N2CCCc3ccccc32)cc1 | 73.8% (active)
O=S(=O)(ON(c1ccccc1)S(=O)(=O)c1ccccc1)c1ccccc1 | -3.86%
COc1ccc2[nH]c(C)c(CCN(Cc3cccs3)C(=S)Nc3ccccc3OC)c2c1 | 60% (active)
COc1ccccc1OCCn1c(SCC(N)=O)nc2ccccc21 | -6.95%
O=C1CC(Sc2ncn[nH]2)C(=O)N1c1ccccc1 (configuration not stated) | 23.3%
CN(CCOc1ccccc1)C(=O)c1cc(COc2c(F)cccc2F)on1 | -2.25%
COc1cc(C(=O)Nc2oc(-c3ccccc3)c(-c3ccccc3)c2C#N)cc(OC)c1OC | 12.7%
COc1cnn(-c2ccc([N+](=O)[O-])cc2)c(=O)c1Cl | 7.92%
Cc1ccc(-c2nn(-c3ccccc3)cc2/C=N/NC(=O)c2ccc3c(c2)OCO3)cc1 | 28%
O=C(Nc1cccc(Br)c1)c1ccc2snnc2c1 | 10.3%
Cc1ccc(C)c(N2CCN(C(=O)CCCCCn3c(=S)[nH]c4ccc(N5CCOCC5)cc4c3=O)CC2)c1 | 56.8% (active)
O=[N+]([O-])c1ccc(NCCCN2CCOCC2)c(Cl)c1 | 10.6%
CCOC(=O)CNc1nc(Cl)nc(Nc2ccc(OC)cc2OC)n1 | -0.745%
Cc1ccn(C(CC(=O)c2ccc(Br)cc2)C(=O)O)n1 (configuration not stated) | -6.81%
Cc1ccc(C(=O)NNC(=O)C(C)Oc2ccc3ccccc3c2)o1 (configuration not stated) | -1.31%
CC(NC(=O)CSc1nc2c(cc1C#N)CN(C)CC2)c1ccccc1 (configuration not stated) | 1.88%
